Test results taken from ChEMBL document CHEMBL3232922, “Discovery and SAR of 6-alkyl-2,4-diaminopyrimidines as histamine H₄ receptor antagonists” (J Med Chem, 2014).
Active and inactive are the calls of the source. The rule behind the calls is not given here.

Legend:
[1] = Initial plasma concentration in Balb/c mouse at 2 mg/kg, iv; type: ADME, organism-based; set-up: dose 2 mg/kg, route intravenous
[2] = Fraction unbound in mouse plasma; type: ADME, cell-free
[3] = Ratio of drug level in liver to plasma in mouse at 5 mg/kg, po administered as single dose […] by LC-MS/MS analysis; type: ADME, organism-based; set-up: dose 5 mg/kg, route oral
[4] = Permeability from basolateral to apical side in human Caco cells; type: ADME, cell-based; conditions: Caco-2, read-out: permeability
Histamine H4 receptor [5] = molecular target: T1, Histamine H4 receptor (Mus musculus, UniProt Q91ZY2); assay: Displacement of [3H]histamine from mouse histamine H4 receptor expressed in SK-N-MC cells after 45 mins by competition binding analysis; type: cell-based
T1 sequence (Q91ZY2 whole entry): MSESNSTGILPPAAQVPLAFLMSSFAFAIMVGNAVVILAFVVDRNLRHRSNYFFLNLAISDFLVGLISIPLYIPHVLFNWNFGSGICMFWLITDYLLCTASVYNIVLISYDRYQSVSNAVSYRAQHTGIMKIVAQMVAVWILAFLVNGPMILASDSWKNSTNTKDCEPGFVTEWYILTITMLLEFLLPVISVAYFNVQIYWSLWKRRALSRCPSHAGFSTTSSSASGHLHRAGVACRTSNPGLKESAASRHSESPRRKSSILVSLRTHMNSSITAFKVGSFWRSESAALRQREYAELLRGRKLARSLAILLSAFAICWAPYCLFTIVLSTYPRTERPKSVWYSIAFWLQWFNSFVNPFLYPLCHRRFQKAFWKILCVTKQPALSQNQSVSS
Outline: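 Transfected cells expressing the H4 receptor, competition against [3H]histamine. Ki is the geometric mean of at least three independent determinations (each in triplicate), calculated by the Cheng–Prusoff equation.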

[6] = Cmax in rat at 10 mg/kg, po; type: ADME, organism-based; set-up: dose 10 mg/kg, route oral; conditions: in vivo
[7] = Binding affinity to monkey histamine H4 receptor; set-up: species or system Macaca mulatta
Cytochrome P450 2D6 = Cytochrome P450 2D6 (Homo sapiens, UniProt P10635); assay: Inhibition of CYP2D6 (unknown origin) at 50 to 100 uM; type: ADME
[8] = Tmax in Sprague-Dawley rat at 50 mg/kg, po; type: ADME, organism-based; set-up: dose 50 mg/kg, route oral; conditions: in vivo
Mus musculus = assay: Antipruritic activity against histamine-induced scratching C57/bl6 mouse model assessed as inhibition of itching at 5 to 20 mg/kg, po administered 30 mins prior to histamine challenge measured over 20 mins; type: functional, organism-based
Outline: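 Mice (n = 6–8 per group) were dosed orally in 20% hydroxypropyl-β-cyclodextran 30 min before intradermal histamine (100 μg). Magnets were placed on the ear and the mice were put in containers above a solenoid. Scratch-specific signals were counted automatically over 20 min immediately after the histamine injection.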

[9] = Ratio of drug level in brain to plasma in mouse at 5 mg/kg, po administered as single dose […] by LC-MS/MS analysis; type: ADME, organism-based; set-up: dose 5 mg/kg, route oral; conditions: brain and plasma
[10] = molecular target: T2, Voltage-gated inwardly rectifying potassium channel KCNH2 (Homo sapiens, UniProt Q12809); assay: Inhibition of human ERG channel up to 30 uM by astemizole binding assay
[11] = Oral bioavailability in Balb/c mouse at 20 mg/kg; type: ADME, organism-based; conditions: in vivo
Histamine H4 receptor [12] = molecular target: T3, Histamine H4 receptor (Cavia porcellus, UniProt Q91ZY3); assay: Binding affinity to guinea pig histamine H4 receptor
T3 sequence (Q91ZY3 whole entry): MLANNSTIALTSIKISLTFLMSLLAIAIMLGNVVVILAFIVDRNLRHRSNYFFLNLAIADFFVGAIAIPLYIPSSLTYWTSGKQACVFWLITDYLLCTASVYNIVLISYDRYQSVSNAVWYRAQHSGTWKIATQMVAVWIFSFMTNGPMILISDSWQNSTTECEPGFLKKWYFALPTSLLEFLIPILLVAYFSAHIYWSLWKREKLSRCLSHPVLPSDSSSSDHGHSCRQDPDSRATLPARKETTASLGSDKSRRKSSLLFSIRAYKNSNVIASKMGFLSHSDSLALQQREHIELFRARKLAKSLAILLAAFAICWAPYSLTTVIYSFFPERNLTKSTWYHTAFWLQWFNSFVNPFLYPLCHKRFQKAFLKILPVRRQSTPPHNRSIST

[13] = AUC in Sprague-Dawley rat at 200 mg/kg, po; type: ADME, organism-based; set-up: dose 200 mg/kg, route oral; conditions: plasma
[14] = Volume of distribution at steady state in Balb/c mouse at 2 mg/kg, iv; type: ADME, organism-based; set-up: dose 2 mg/kg, route intravenous; conditions: in vivo, read-out: Vdss
[15] = Half life in beagle dog at 2 mg/kg, iv; type: ADME, organism-based, Canis lupus familiaris; set-up: dose 2 mg/kg, route intravenous; conditions: in vivo
Cytochrome P450 2C9 = Cytochrome P450 2C9 (Homo sapiens, UniProt P11712); assay: Inhibition of CYP2C9 (unknown origin) at 50 to 100 uM; type: ADME
[16] = molecular target: T2, Voltage-gated inwardly rectifying potassium channel KCNH2; assay: Inhibition of human ERG channel transfected in HEK293 cells assessed as reduction in delayed rectifier current by patch clamp assay; type: cell-based
Outline: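 The delayed rectifier current (IKr) was recorded in hERG-transfected HEK293 cells with the compound at 3 μM.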

[17] = Cmax in Sprague-Dawley rat at 500 mg/kg, po; type: ADME, organism-based; set-up: dose 500 mg/kg, route oral; conditions: in vivo
[18] = Fraction unbound in rat plasma; type: ADME, cell-free
[19] = Half life in Balb/c mouse at 20 mg/kg, po; type: ADME, organism-based; set-up: dose 20 mg/kg, route oral; conditions: in vivo
[20] = AUC in Balb/c mouse at 5 mg/kg, po; type: ADME, organism-based; set-up: dose 5 mg/kg, route oral; conditions: plasma
[21] = Binding affinity to dog histamine H4 receptor; set-up: species or system Canis lupus familiaris
[22] = Half life in monkey liver microsomes; type: ADME, Macaca mulatta; conditions: rhesus monkey
[23] = Half life in rat liver microsomes; type: ADME
Cytochrome P450 1A2 = molecular target: T4, Cytochrome P450 1A2 (Homo sapiens, UniProt P05177); assay: Inhibition of CYP1A2 (unknown origin) at 50 to 100 uM; type: ADME
T4 sequence (P05177 whole entry): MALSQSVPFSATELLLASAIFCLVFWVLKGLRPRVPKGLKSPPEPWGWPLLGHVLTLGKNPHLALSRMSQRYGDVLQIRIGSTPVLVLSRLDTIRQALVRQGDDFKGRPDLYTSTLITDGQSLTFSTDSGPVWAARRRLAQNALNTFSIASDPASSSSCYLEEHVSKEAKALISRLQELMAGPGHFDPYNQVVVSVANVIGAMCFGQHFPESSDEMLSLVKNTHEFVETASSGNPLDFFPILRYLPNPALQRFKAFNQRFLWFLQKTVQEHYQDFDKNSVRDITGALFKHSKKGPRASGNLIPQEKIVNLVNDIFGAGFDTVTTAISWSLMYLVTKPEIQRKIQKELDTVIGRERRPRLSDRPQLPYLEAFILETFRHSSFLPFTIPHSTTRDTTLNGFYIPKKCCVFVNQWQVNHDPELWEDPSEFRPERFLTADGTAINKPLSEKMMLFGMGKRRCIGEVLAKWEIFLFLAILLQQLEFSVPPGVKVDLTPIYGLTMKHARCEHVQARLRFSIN

[24] = Half life in Sprague-Dawley rat at 500 mg/kg, po; type: ADME, organism-based; set-up: dose 500 mg/kg, route oral; conditions: in vivo
[25] = Cmax in Sprague-Dawley rat at 200 mg/kg, po; type: ADME, organism-based; set-up: dose 200 mg/kg, route oral; conditions: in vivo
[26] = Half life in Sprague-Dawley rat at 50 mg/kg, po; type: ADME, organism-based; set-up: dose 50 mg/kg, route oral; conditions: in vivo

T2 sequence (Q12809 whole entry): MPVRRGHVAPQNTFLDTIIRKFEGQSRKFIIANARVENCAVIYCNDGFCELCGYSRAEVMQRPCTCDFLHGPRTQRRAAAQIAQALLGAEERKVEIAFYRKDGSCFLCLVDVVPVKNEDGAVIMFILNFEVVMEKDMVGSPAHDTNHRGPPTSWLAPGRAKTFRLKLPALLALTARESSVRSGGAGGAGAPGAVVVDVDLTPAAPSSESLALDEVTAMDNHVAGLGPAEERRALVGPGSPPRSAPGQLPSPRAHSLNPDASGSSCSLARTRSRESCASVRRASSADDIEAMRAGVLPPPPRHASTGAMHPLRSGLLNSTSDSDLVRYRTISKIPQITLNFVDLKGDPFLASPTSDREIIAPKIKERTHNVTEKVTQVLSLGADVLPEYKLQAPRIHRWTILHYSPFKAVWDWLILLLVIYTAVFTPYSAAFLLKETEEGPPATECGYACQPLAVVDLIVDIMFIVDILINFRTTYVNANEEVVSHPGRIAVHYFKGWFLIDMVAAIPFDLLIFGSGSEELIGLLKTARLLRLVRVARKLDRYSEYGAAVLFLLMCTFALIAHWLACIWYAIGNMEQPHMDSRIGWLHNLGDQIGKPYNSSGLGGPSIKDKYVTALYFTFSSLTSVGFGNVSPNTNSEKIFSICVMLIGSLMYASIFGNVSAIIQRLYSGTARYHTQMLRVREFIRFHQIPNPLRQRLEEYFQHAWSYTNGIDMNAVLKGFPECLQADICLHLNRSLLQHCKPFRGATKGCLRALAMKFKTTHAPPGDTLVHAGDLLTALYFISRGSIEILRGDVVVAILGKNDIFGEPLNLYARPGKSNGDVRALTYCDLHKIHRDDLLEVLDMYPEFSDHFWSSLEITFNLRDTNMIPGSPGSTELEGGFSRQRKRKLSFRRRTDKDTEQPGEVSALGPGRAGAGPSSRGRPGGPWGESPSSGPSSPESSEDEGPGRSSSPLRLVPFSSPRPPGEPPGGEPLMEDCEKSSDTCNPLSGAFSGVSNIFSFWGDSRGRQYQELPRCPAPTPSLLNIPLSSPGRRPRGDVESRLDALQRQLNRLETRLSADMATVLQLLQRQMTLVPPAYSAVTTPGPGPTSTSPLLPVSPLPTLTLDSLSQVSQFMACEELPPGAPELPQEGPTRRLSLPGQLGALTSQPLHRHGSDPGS
Cytochrome P450 2C9, sequence (P11712 whole entry): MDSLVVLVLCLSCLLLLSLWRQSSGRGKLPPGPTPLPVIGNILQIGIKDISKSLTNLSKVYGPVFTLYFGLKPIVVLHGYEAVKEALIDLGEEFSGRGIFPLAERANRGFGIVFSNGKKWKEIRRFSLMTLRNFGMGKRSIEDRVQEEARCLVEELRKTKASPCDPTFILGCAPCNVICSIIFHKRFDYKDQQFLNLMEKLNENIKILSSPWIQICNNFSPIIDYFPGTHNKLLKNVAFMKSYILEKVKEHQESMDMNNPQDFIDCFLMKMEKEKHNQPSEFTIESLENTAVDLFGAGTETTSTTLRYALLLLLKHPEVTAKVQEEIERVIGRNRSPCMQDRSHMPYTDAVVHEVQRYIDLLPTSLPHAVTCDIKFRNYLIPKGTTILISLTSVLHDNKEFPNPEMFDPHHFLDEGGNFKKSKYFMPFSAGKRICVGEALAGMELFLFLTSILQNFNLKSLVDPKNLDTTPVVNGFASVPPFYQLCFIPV
Cytochrome P450 2D6, sequence (P10635 whole entry): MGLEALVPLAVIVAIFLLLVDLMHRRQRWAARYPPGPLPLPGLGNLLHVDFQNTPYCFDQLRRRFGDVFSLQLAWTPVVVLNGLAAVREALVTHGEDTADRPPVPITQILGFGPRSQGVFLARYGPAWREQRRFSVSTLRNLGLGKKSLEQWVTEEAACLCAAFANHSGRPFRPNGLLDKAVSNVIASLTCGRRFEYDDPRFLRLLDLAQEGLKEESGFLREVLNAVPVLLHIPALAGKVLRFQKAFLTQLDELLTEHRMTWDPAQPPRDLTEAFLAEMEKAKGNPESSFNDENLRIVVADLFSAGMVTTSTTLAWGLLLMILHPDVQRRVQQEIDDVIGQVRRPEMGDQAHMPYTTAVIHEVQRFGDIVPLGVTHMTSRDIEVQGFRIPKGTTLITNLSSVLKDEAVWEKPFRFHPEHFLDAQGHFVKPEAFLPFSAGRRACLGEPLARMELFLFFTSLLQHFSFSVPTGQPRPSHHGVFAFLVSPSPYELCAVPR

C0 [1]: 1020 nM
fraction unbound [2]: 0.76
Kp [3]: 23.2
Papp B→A [4]: 22 ×10⁻⁶ cm/s
Ki (Histamine H4 receptor [5]): 0.0053 µM
Cmax [6]: 300 nM
Ki [7]: 0.025 µM
inhibition (INH) (Cytochrome P450 2D6): Not Active
Tmax [8]: 2 h
Kp [9]: 22.7
bioavailability [11]: 75%
Ki (Histamine H4 receptor [12]): 0.306 µM
AUC [13]: 71.2 µM·h
Vd [14]: 31 L/kg
half-life [15]: 10.2 h
inhibition (INH) (Cytochrome P450 2C9): Not Active
Cmax [17]: 7070 nM
fraction unbound [18]: 0.83
half-life [19]: 4.7 h
AUC [20]: 9.69 µM·h
Ki [21]: ≥ 10 µM
half-life [22]: > 2 h
half-life [23]: > 2 h
inhibition (INH) (Cytochrome P450 1A2): Not Active
half-life [24]: 12 h
Cmax [25]: 4910 nM
half-life [26]: 5.45 h
Compound: CC(C)c1cc(N2CC[C@@H](N)C2)nc(N)n1 [JNJ-39758979]
inhibition (Mus musculus): Active
inhibition (INH) [10]: Not Active
INH [16]: > 10 µM
